Results on five compounds are retold here after article PMC8851455 (ACS Omega, 2022).

Read-outs that look alike come from different tables or passages of the source.

A word on the EC50: it is the midpoint of the concentration-response curve. The low end stands for greater potency, the high end for weaker potency.

Data set [1] relates to S. typhimurium TA100. Put plainly: Ames test, strain TA100. The class given is cell-based, Salmonella typhimurium. For orientation: The Ames test detects mutagens through reverse mutation in bacteria.
Data set [2] deals with S. typhimurium TA102. To be noted: TA102 +S9, 5 μg/plate.
In data set [3] the test system is S. typhimurium TA98. Put plainly: Ames test, strain TA98. The class given is cell-based, Salmonella typhimurium.
Data set [4] has as its system MCF-7 cells. Put plainly: MCF-7 cell proliferation assay. The conditions noted are these: for EC50: Homo sapiens, MCF7. The class given is cell-based, human. Put shortly:
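MCF-7 cells exposed to test compound or E2 at six concentrations from 10–12 to 10–7 M in EA-free medium. Proliferation read as MTT product absorbance at 570 nm. Three independent trials, each in triplicate. % RME2 = 100 × (OD test − OD VC)/(max OD E2 − OD VC). EC50 from curve fitting. EEF = EC50 of E2/EC50 of sample. One-way ANOVA with Dunnett's test versus E2 at each concentration.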

Data set [5] concerns chicken embryo. Put plainly: Chicken embryonic assay. The class given is in vivo. To be noted: egg injection, day 18.
Data set [6] deals with chicken fetal liver. The experiment in a line: TBARs level. In kind it is in vivo. To be noted: lower dose (0.05 mM: 45–50 μg/kg).
[7] abbreviates: higher dose (0.5 mM: 450–500 μg/kg; E2 0.1 mM: 91 μg/kg).
Setting [8] is: lower dose (0.05 mM: 45–50 μg/kg; E2 0.01 mM: 9.1 μg/kg).

In the case of `Nc1ccc2cc3ccccc3cc2c1` [2-AA, reference compound], the “number of revertants/plate (M ± SD), positive control” value (“number of revertants/plate (M ± SD)” for short) in data set [1] (TA100 +S9, 5 μg/plate, control set of luteolin and apigenin) was 941 ± 56 ^e^** revertants/plate; in data set [1] (TA100 +S9, 5 μg/plate, control set of quercetin and genistein), 845 ± 45 ^e^** revertants/plate; in data set [2] (control set of luteolin and apigenin) it was 997 ± 35 ^e^** revertants/plate; in data set [2] (control set of quercetin and genistein), 757 ± 35 ^e^** revertants/plate; in data set [3] (TA98 +S9, 5 μg/plate, control set of luteolin and apigenin), 846 ± 47 ^e^** revertants/plate; in data set [3] (TA98 +S9, 5 μg/plate, control set of quercetin and genistein), 806 ± 25 ^e^** revertants/plate.

For the compound `O=[N+]([O-])c1ccc2c(c1)Cc1ccccc1-2` [2-NF, reference compound], the “number of revertants/plate (M ± SD)” value in data set [3] (TA98 -S9, 1 μg/plate, control set of luteolin and apigenin) was 723 ± 64 ^c^** revertants/plate; in data set [3] (TA98 -S9, 1 μg/plate, control set of quercetin and genistein), 634 ± 16 ^c^** revertants/plate.

The compound `C[C@]12CC[C@@H]3c4ccc(O)cc4CC[C@H]3[C@@H]1CC[C@@H]2O` [E2, 17β-estradiol, reference compound] yielded an EC50 in data set [4] of 0.01 nM. In data set [5] (setting [7]), the “LSI (liver somatic index)” value is recorded as 2.06 ± 0.38%, the “REEW (ratio of embryo to egg weight)” value is reported as 0.38 ± 0.021, the malformation rate came out at 0.0% and the mortality rate stood at 33.3%. In data set [5] (setting [7]), the “number of dead chicken embryo” value is listed as 6, the “number of malformation chicken embryo” value is 0, the “weights: embryo” value is 22.89 ± 0.87 g and the “weights: heart” value came to 0.18 ± 0.01 g. In data set [5] (setting [7]), the “weights: liver” value was found to be 0.47 ± 0.07 g. For the same compound, in data set [5] (setting [8]), the “LSI (liver somatic index)” value came to 2.18 ± 0.01%, the “REEW (ratio of embryo to egg weight)” value stood at 0.39 ± 0.001, the malformation rate amounted to 0.0% and the mortality rate is reported as 31.8%. Further, in data set [5] (setting [8]), the “number of dead chicken embryo” value is 7, the “number of malformation chicken embryo” value is listed as 0, the “weights: embryo” value was found to be 20.24 ± 3.53 g and the “weights: heart” value came to 0.18 ± 0.03 g. The “weights: liver” value in data set [5] (setting [8]) is on record as 0.54 ± 0.01 g.

Take `[N-]=[N+]=[N-].[Na+]` [NaN3, reference compound]: the “number of revertants/plate (M ± SD)” value in data set [1] (TA100 -S9, 1 μg/plate, control set of luteolin and apigenin) was 860 ± 52 ^d^** revertants/plate; in data set [1] (TA100 -S9, 1 μg/plate, control set of quercetin and genistein), 743 ± 28 ^d^** revertants/plate.

With `O=c1cc(-c2ccc(O)c(O)c2)oc2cc(O)cc(O)c12` [luteolin], in data set [4] (EC50 of E2 divided by that of the test compound), the “EEF (estradiol equivalent factor)” value came out at 0.0012. In data set [4], the EC50 was found to be 8.4 nM. For the same compound, the “max % RME2” value in data set [4] (highest % RME2 (relative maximum % E2) in test range 10^–12–10^–7 M) is on record as 26%. In addition, in data set [5] (setting [7]), the malformation rate amounted to 11.11%, the “number of dead chicken embryo” value stood at 7, the “number of malformation chicken embryo” value was 1 and the “weights: embryo” value is reported as 20.70 ± 0.00 g. Moreover, in data set [5] (setting [7]), the “weights: heart” value is 0.18 ± 0.05 g and the “weights: liver” value was determined as 0.49 ± 0.05 g. Further, in data set [5] (setting [8]), the malformation rate was found to be 21.43%, the mortality rate came to 12.5%, the “number of dead chicken embryo” value came to 2 and the “number of malformation chicken embryo” value is 3. In data set [5] (setting [8]), the “weights: embryo” value is recorded as 19.75 ± 0.75 g, the “weights: heart” value worked out at 0.19 ± 0.05 g and the “weights: liver” value amounted to 0.44 ± 0.05 g. In data set [6], the TBARs value is recorded as 142.56 nmol/g.
